Compound activity as filed in PubChem BioAssay.
An excerpt weighted towards active compounds, which were near 4.5% of everything screened.
OX1R antag-1 – antagonists of human orexin 1 receptor (OX1R) | Orexin/Hypocretin receptor type 1 (Homo sapiens), O43613 | OX1R-expressing cells, FRET antagonist read-out | inhibition, % at 6.6 µM | actives 1.8% (n = 330,000) | AID 485270, 2010; in the data active means inhibition mostly above about 38%, no sharp cut-off; inactive means mostly below about 40%
GPR7 antag – GPR7 receptor antagonists, primary screen, cell-based, fluorescence, single concentration; GPR7-expressing cells, fluorescence antagonist assay; AID 1861, 2009; actives 1.1% (n = 290,000); inhibition, % at 4.4 µM; in the data active means inhibition above about 16%, passing the limit was not always enough;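 further: cells stimulated with the agonist NPW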
Target sequence (P48145 whole entry, looked up): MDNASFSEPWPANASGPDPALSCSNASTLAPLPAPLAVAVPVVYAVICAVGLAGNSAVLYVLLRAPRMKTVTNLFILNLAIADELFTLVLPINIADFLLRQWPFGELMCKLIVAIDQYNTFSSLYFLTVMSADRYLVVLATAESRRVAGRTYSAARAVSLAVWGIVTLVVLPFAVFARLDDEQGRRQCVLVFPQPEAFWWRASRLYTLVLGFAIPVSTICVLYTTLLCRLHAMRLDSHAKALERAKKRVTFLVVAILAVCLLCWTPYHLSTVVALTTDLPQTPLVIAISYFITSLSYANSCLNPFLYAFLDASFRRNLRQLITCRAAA
CHO parental Ca – ATP-evoked calcium signal inhibitors, parental CHO, primary screen, counter-screen for OX1R antagonist project, cell-based, fluorescence, Fluo-8 calcium dye; inhibition, % at 5.6 µM; actives 0.63% (n = 330,000); parental CHO-K1, ATP-induced calcium, Fluo-8 fluorescence;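 active means inhibition above that plate's mean sample inhibition plus 3 SD, cut at about 26% in these data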
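material = parental CHO cells | also added = ATP as calcium-mobilizing challenge | dosing = single point at 5.6 µM | detection = intracellular calcium via Fluo-8 no-wash fluorescent dye | read-out = % inhibition | benchmarks = low control ATP plus DMSO, high control DMSO only | repeats = one well per compound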
OX1R antag-2 – OX1R (HCRTR1) antagonists, primary screen, fluorescence, CHO/OX1R cells, Fluo-8 calcium, orexin A; actives 0.43% (n = 330,000); inhibition, % at 5 µM; Orexin/Hypocretin receptor type 1 (Homo sapiens), O43613; Fluo-8 calcium fluorescence;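 active means inhibition above its plate's threshold, mean inhibition of all tested compounds on the plate plus 3 SD, cut at about 37% in these data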
TAAR1 antagonist – human TAAR1 antagonists, primary screen, Fluo-8 calcium fluorescence, CHO RD-HGA16 cells. inhibition, % at 3 µM. actives 1.5% (n = 360,000). antagonist. Trace amine-associated receptor 1 (Homo sapiens), Q96RJ0;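 active means inhibition above a per-plate cutoff, the mean inhibition of test compounds on that plate plus 3 SD, cut at about 49% in these data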
Target sequence (Q96RJ0 whole entry, looked up): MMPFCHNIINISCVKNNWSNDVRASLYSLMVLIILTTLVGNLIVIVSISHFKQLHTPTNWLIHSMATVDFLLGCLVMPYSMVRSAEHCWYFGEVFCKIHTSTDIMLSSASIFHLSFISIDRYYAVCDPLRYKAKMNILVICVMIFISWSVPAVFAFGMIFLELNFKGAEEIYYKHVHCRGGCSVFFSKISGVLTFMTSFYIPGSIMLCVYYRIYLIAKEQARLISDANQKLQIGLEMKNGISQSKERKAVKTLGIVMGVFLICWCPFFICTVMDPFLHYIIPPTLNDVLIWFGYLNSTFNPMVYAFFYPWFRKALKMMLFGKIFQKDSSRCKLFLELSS
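Assay system: CHO-derived RD-HGA16 cells stably expressing human TAAR1 plus Gα16. Timing: 140 s kinetic read after compound, 140 s after agonist. Technique: kinetic Fluo-8 calcium fluorescence measurement. Measure: % inhibition of agonist calcium response.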
TAAR1 agonist – human TAAR1 agonists, primary screen, Fluo-8 calcium fluorescence, CHO RD-HGA16 cells | Trace amine-associated receptor 1 (Homo sapiens), Q96RJ0 | vehicle wells 0%, saturating PEA agonist 100% | activation, % at 3 µM | actives 0.99% (n = 360,000) | AID 624467, 2012;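 active means activation above the mean activation of all test compounds in the run plus 3 SD, cut at about 38% in these data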
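Benchmarks: low control DMSO, high control PEA (EC100); System: CHO RD-HGA16 cells carrying human TAAR1 plus Gα16; Detection: Fluo-8 fluorescence, 5 s baseline then 140 s kinetic read; Schedule: 17-24 h plating, Fluo-8 75 min 37 °C, 30 min RT; Read-out basis: % activation from peak over basal fluorescence ratio, DMSO-to-PEA scaled.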
TAAR1 ag confirm – human TAAR1 agonists, retest of hits, confirmation, Fluo-8 calcium fluorescence, CHO RD-HGA16 cells; shares compounds with TAAR1 agonist; scaled: DMSO 0%, maximal phenethylamine 100%; activation, % at 3 µM; actives 82% (n = 2,400); AID 651783, 2012;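 active means activation above a cutoff set at the run's mean compound activation plus 3 SD, cut at about 39% in these data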
Ga16 nonsel ag – nonselective calcium mobilization agonists, CHO-Ga16 cells, counter-screen for hTAAR1 agonist project, cell-based, fluorescence, CHO-Ga16 parental line | activation, % at 3 µM | shares compounds with TAAR1 agonist | actives 50% (n = 2,400) | AID 651787, 2012 | Fluo-8 calcium fluorescence; normalized to maximal ATP response, DMSO zero;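 active means activation above the run cutoff, the mean activation over all tested wells plus 3 SD, cut at about 12% in these data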
TAAR1 desens – TAAR1 desensitization by agonist hits, confirmation, counter-screen for TAAR1 agonist project, cell-based, fluorescence, tachyphylaxis; inhibition, % at 3 µM; CHO RD-HGA16 hTAAR1, Fluo-8 calcium, beta-PEA response inhibition; AID 651951, 2012; actives 46% (n = 2,400); shares compounds with TAAR1 agonist;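 active means inhibition above the run cutoff, the mean inhibition of all test compounds plus 3 SD, cut at about 49% in these data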;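 further: beta-PEA stimulus applied at its EC80; loss of beta-PEA calcium signal after compound pretreatment read as receptor desensitization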
Ga16 nonsel ant – inhibition of ATP-evoked calcium response in CHO-Ga16 cells, counter-screen for TAAR1 agonist project, cell-based, fluorescence; shares compounds with TAAR1 agonist; CHO-Ga16 ATP-induced calcium, Fluo-8 fluorescence; inhibition, % at 3 µM; actives 39% (n = 2,400); AID 651952, 2012;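 active means inhibition above the plate's mean compound inhibition plus 3 SD, computed per plate, cut at about 22% in these data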
Of the large screens only hits and unclear results are named; the others gave an inactive call (follow-up assays come after a bar, where shown).

O=C(NN1C(=O)C2C3c4ccccc4C(c4ccccc43)[C@@H]2C1=O)c1ccccc1 (stereo partly drawn)	none
CCOc1cccc(CNCCO)c1OCc1ccc(Cl)cc1	none
CCOC(=O)c1ccc(Oc2cn[nH]c2-c2ccc(OCC(=O)NN)cc2O)cc1	TAAR1 agonist 86.1 | TAAR1 ag confirm 46.7 | Ga16 nonsel ag 16.6 | TAAR1 desens inactive | Ga16 nonsel ant inactive
CN(C)CCC(C(=O)c1ccccc1)c1cccnc1 (stereo not drawn)	none (no result: OX1R antag-1, GPR7 antag, CHO parental Ca, OX1R antag-2)
O=C1Nc2ccccc2C(=O)C1(Cl)Cc1ccccc1 (stereo not drawn)	TAAR1 agonist 47 | TAAR1 ag confirm inactive | Ga16 nonsel ag inactive | TAAR1 desens inactive | Ga16 nonsel ant inactive
CCOc1ccc(NS(=O)(=O)c2ccc(C(=O)NCC(c3ccco3)N(C)C)cc2)cc1 (stereo not drawn)	TAAR1 agonist 89.3 (no result: GPR7 antag) | TAAR1 ag confirm 79.9 | Ga16 nonsel ag 50.0 | TAAR1 desens inactive | Ga16 nonsel ant 38.8
Cc1nn(C(=O)CCC(=O)NCCc2ccccc2)c2ccccc12	none (no result: TAAR1 antagonist, TAAR1 agonist) | Ga16 nonsel ag inactive | Ga16 nonsel ant inactive
CC1(C(=O)NC(=S)NNC(=O)c2ccncc2)CCCCC1	TAAR1 agonist 92 | TAAR1 ag confirm 70 | Ga16 nonsel ag 52 | TAAR1 desens inactive | Ga16 nonsel ant 23
O=[N+]([O-])c1ccc(CNCc2cc(Cl)ccc2O)cc1	TAAR1 agonist 51.4 (no result: GPR7 antag) | TAAR1 ag confirm 59.9 | Ga16 nonsel ag 19.6 | TAAR1 desens inactive | Ga16 nonsel ant inactive
CN(C)CCCN(C(=O)c1ccc(S(=O)(=O)N2CCc3ccccc32)cc1)c1nc2ccc(F)cc2s1	TAAR1 agonist 50.7 | TAAR1 ag confirm 66.2 | Ga16 nonsel ag 35.5 | TAAR1 desens 57.3 | Ga16 nonsel ant 40.7
C[C@@H](NC(=O)c1[nH]cnc1C(=O)Nc1nccs1)c1ccccc1	none (no result: GPR7 antag)
Cc1cc(=O)oc2c3c(cc(OCC(=O)NCCC(=O)O)c12)OC(C)(C)CC3	none (no result: OX1R antag-1, CHO parental Ca, OX1R antag-2)
Cc1ccc(-c2nnc(OCc3nc4ccccc4n3C)c3ccccc23)cc1	none (no result: GPR7 antag)
N#Cc1nc(-c2ccco2)oc1N1CCc2ccccc2C1	TAAR1 agonist 73 | TAAR1 ag confirm 45 | Ga16 nonsel ag inactive | TAAR1 desens inactive | Ga16 nonsel ant inactive
CCOC(=O)c1c(CSC(=N)N)n(-c2ccc(C)cc2)c2cc(Br)c(OC(C)=O)cc12	TAAR1 agonist 63 | TAAR1 ag confirm 92 | Ga16 nonsel ag 59 | TAAR1 desens 66 | Ga16 nonsel ant 52
COc1ccccc1CC(O)CC1c2c(cc3c(c2OC)OCO3)CCN1C (stereo not drawn)	none (no result: OX1R antag-1, GPR7 antag, CHO parental Ca, OX1R antag-2)
Cc1cc(C)c2nc(N3CCN(C)CC3)c(C#N)cc2c1	TAAR1 agonist 49.3 | TAAR1 ag confirm 53.6 | Ga16 nonsel ag inactive | TAAR1 desens inactive | Ga16 nonsel ant inactive
COc1ccc(OC)c(N(CC(=O)NCCc2ccc(OC)c(OC)c2)S(=O)(=O)c2ccccc2)c1	none
CCOc1ccc(NS(=O)(=O)c2ccc(C(=O)NCC(c3ccco3)N3CCCCC3)cc2)cc1 (stereo not drawn)	TAAR1 agonist 84.0 (no result: OX1R antag-1, GPR7 antag, CHO parental Ca, OX1R antag-2) | TAAR1 ag confirm 91.3 | Ga16 nonsel ag 41.0 | TAAR1 desens 53.9 | Ga16 nonsel ant 38.2
CC(C)c1c(C(=O)N/N=C/c2ccc(C(F)(F)F)cc2)nnn1-c1nonc1N	TAAR1 antagonist 79, TAAR1 agonist 150 | TAAR1 ag confirm 120 | Ga16 nonsel ag 89 | TAAR1 desens 80 | Ga16 nonsel ant 39
COc1cccc(-c2c(C(=O)N/N=C(\C)c3ccco3)nnn2-c2nonc2N)c1	TAAR1 agonist 115.5 | TAAR1 ag confirm 128.4 | Ga16 nonsel ag 88.4 | TAAR1 desens 48.7 | Ga16 nonsel ant inactive
CN1CCC(N(C)CC(=O)Nc2ccc3c(c2)OC(F)(F)O3)CC1	none
CS(=O)(=O)Nc1ccc(C(=O)NCc2ccccn2)cc1	none
COc1cccc(Nc2nc(C(N)C3CCCCC3)cs2)n1 (stereo not drawn)	TAAR1 agonist 52.8 (no result: OX1R antag-1, GPR7 antag, CHO parental Ca, OX1R antag-2) | TAAR1 ag confirm 47.0 | Ga16 nonsel ag 17.9 | TAAR1 desens inactive | Ga16 nonsel ant 22.5
CC(C)c1cc(C(=O)NCCc2cccs2)c(N)s1	none (no result: OX1R antag-1, GPR7 antag, CHO parental Ca, OX1R antag-2, TAAR1 antagonist, TAAR1 agonist) | Ga16 nonsel ag inactive | Ga16 nonsel ant inactive
O=C(NCCNC(=O)c1ccc(-c2ccc(Cl)c(Cl)c2)o1)c1cnccn1	TAAR1 antagonist 82, TAAR1 agonist 63 | TAAR1 ag confirm 57 | Ga16 nonsel ag 40 | TAAR1 desens 72 | Ga16 nonsel ant 51
O=c1c2ccccc2n(CC(O)CN2CCCCC2)c2ccccc12 (stereo not drawn)	none
CN1CCN(/N=C/c2ccc(N(c3ccccc3)c3ccccc3)cc2)CC1	TAAR1 antagonist 50, TAAR1 agonist 73 | TAAR1 ag confirm 72 | Ga16 nonsel ag 28 | TAAR1 desens 56 | Ga16 nonsel ant 35
CC1(c2nnc(-c3ccc(F)cc3)o2)CC(c2c(Cl)cccc2Cl)=NO1 (stereo not drawn)	none (no result: GPR7 antag)
Cc1ccc(N=Nc2ccc(O)c3ncccc23)cc1C	none
O=C(C(=O)N1CCc2ccccc2C1)c1cn(CC(=O)N2CCCC2)c2ccccc12	TAAR1 agonist 50.0 | TAAR1 ag confirm 49.7 | Ga16 nonsel ag inactive | TAAR1 desens inactive | Ga16 nonsel ant inactive
Cc1ccc(S(=O)(=O)N(C)C)cc1NC(=O)c1cc(=O)c2ccccc2o1	none
Cn1cc(CN2CCc3ccccc3C2)c2ccccc21	TAAR1 agonist 67 | TAAR1 ag confirm 85 | Ga16 nonsel ag inactive | TAAR1 desens inactive | Ga16 nonsel ant inactive
